What was measured:
[1] = biological target: Delta-type opioid receptor (Mus musculus, UniProt P32300); experiment: Partial agonist activity expressed as inhibition of contraction of mouse vas deferens (MVD) smooth muscle at 1 uM conc.; assay type: functional, tissue-based, Muscle tissue
How it was run: (§1)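 Agonist action on electrically driven tissues at 37 °C: GPI (1 g tension, 0.4-ms pulses) and Mg-free MVD (0.5 g, 2-ms pulses), 0.1 Hz. Percent inhibition of contraction height read 10 min after 1 μM compound; for stronger agonists, IC50 from concentration–response curves (2–4 tissues, nonlinear least squares). Selectivity = GPI IC50/MVD IC50.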

[2] = biological target: T1, Delta-type opioid receptor (Rattus norvegicus, UniProt P33533); experiment: Displacement of [3H]DADLE from morphine-sensitive Opioid receptor delta 1 (presence of 300 nM DELT-II) of rat brain membranes; assay type: cell membranes, Membrane
T1 sequence (P33533 whole entry): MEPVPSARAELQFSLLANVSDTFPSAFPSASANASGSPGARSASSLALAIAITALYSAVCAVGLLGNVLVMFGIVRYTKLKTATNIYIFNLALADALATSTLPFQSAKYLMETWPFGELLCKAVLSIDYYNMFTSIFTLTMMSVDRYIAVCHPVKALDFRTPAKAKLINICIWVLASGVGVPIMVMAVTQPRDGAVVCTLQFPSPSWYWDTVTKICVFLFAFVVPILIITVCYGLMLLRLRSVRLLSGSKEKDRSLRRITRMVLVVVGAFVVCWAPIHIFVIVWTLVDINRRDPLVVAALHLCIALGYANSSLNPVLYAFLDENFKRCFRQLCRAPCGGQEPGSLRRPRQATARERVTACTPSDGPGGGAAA
How it was run: (§2)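 Rat brain membranes pretreated with (+)-trans-[…], labelled with 2.0 nM [3H]DADLE, plus 50 nM morphine (δcx-2) or 300 nM DELT-II (δcx-1). Incubation 4–6 h at 25 °C in 10 mM Tris-HCl pH 7.4 with 100 mM NaCl, 3 mM MnCl2, 2 μM GTP, 5 mM 2-mercaptoethanol and protease inhibitors. 8–10 concentrations, twice.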

[3] = biological target: T2, Kappa-type opioid receptor (Cavia porcellus, UniProt P41144); experiment: Displacement of [125I]OXY from Opioid receptor kappa 2b of guinea pig brain membranes (pretreated with BIT(mu) and FIT(delta) and in the presence of (-)U50,488)
T2 sequence (P41144 whole entry): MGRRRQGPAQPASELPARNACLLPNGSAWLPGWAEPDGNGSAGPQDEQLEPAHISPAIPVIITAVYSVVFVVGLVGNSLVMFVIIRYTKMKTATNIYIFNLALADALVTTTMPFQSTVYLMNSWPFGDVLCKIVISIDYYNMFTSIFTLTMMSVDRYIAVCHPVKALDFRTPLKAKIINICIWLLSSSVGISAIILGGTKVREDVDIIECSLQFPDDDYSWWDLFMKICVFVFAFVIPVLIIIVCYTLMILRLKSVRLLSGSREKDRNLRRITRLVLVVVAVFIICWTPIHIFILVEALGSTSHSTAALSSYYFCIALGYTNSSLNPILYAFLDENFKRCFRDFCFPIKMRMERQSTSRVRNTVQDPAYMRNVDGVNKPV
How it was run: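 Guinea pig brain membranes depleted of μ/δ sites by BIT and FIT, labelled with 0.01 nM [125I]IOXY in presence of 5 μM (−)U50,488. Incubation 4–6 h at 4 °C in 50 mM Tris-HCl pH 7.4 with 10 mM NaCl, protease inhibitors and 1 μg/mL captopril.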

Mu-type opioid receptor = Mu-type opioid receptor (Rattus norvegicus, UniProt P33535); experiment: Displacement of [3H]DAMGO from Opioid receptor mu 1 of rat brain membranes; assay type: cell membranes, Membrane
Sequence of Mu-type opioid receptor (P33535 whole entry): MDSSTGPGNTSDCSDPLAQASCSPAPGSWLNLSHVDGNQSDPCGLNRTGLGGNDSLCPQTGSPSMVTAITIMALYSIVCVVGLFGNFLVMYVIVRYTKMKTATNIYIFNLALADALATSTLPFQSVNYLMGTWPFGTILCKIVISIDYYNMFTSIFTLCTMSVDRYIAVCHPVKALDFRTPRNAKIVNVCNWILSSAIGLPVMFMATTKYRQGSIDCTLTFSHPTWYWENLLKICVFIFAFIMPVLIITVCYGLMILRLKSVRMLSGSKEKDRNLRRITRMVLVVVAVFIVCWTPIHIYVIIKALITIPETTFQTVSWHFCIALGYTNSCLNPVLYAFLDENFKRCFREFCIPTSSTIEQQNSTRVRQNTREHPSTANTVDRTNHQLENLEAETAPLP
How it was run: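 Rat brain membranes labelled with [3H]DAMGO. Incubation 4 h at 25 °C in 50 mM Tris-HCl pH 7.4 with protease inhibitor cocktail. Nonspecific binding defined with 20 μM levallorphan. 8–10 test concentrations, run twice; IC50 and slope factor derived.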

Cavia porcellus = species: Cavia porcellus; experiment: Partial agonist activity expressed as inhibition of contraction of guinea pig ileal longitudinal muscle myenteric plexus (GPI) at 1 uM conc.; assay type: functional, organism-based; settings: Muscle tissue; how it was run: as §1
[4] = biological target: T1, Delta-type opioid receptor; experiment: Displacement of [3H]DADLE from Opioid receptor delta 1 of rat brain membranes (DAMGO quenching mu receptor); assay type: cell membranes, Membrane
How it was run: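 Rat brain membranes labelled with [3H]DADLE. Incubation 3–4 h at 25 °C in 10 mM Tris-HCl pH 7.4 with 100 mM choline chloride, 3 mM MnCl2, 100 nM DAMGO (μ block) and protease inhibitors. Levallorphan 20 μM for nonspecific binding. 8–10 concentrations, duplicate runs.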

[5] = biological target: T1, Delta-type opioid receptor; experiment: Displacement of [3H]DADLE from morphine-insensitive Opioid receptor delta 1 (presence of 50 nM morphine) of rat brain membranes; assay type: cell membranes, Membrane; how it was run: as §2
[6] = biological target: Opioid receptors; mu & delta (Homo sapiens) (UniProt P41143+P35372); experiment: IC50 selectivity for mu receptor of guinea pig Ileum (GPI) and delta receptor of delta opioid receptor of mouse vas deferens (MVD) smooth muscle preparation; assay type: tissue-based; how it was run: as §1
Sequence of Opioid receptors; mu & delta (Homo sapiens) (P35372 whole entry, looked up): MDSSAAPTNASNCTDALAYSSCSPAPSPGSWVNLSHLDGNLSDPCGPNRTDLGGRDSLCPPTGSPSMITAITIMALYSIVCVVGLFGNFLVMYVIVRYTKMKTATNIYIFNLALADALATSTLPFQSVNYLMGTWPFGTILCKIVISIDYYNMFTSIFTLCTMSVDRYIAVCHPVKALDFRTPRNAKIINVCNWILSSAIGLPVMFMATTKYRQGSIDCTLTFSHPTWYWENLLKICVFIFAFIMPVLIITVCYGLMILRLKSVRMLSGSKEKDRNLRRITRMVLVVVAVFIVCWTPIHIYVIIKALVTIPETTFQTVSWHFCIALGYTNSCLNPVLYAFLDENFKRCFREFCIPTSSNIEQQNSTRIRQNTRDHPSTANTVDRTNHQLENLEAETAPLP
Sequence of Opioid receptors; mu & delta (Homo sapiens) (P41143 whole entry, looked up): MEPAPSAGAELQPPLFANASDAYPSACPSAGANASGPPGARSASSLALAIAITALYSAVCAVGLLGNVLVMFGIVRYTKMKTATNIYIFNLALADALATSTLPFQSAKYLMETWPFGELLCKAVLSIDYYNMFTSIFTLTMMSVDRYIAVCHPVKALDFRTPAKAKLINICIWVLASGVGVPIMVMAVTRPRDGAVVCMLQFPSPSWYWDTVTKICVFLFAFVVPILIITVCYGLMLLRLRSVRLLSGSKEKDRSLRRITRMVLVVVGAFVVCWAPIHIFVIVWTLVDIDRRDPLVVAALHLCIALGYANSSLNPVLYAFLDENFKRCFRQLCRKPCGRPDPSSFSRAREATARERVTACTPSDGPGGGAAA

[7] = biological target: Delta-type opioid receptor (Mus musculus) (UniProt P32300); experiment: Displacement of DPDPE from Opioid receptor delta 1 of mouse vas deferens (MVD)smooth muscle
Sequence of Delta-type opioid receptor (Mus musculus) (P32300 whole entry): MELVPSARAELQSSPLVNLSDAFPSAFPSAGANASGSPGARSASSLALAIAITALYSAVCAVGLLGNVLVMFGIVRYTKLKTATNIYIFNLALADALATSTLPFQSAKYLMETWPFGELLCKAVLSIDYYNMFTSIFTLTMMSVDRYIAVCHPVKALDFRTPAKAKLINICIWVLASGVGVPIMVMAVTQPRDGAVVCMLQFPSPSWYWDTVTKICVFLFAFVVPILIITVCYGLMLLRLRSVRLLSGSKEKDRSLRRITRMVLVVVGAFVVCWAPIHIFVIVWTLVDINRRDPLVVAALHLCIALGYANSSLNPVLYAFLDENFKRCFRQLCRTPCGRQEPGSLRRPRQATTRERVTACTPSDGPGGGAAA
How it was run: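 Mouse vas deferens (male ICR, 25–40 g) in Mg-free oxygenated Krebs at 37 °C, 0.5 g tension; transmural 0.1 Hz, 2-ms pulses, supramaximal voltage. Control DPDPE curve first; then 1 μM compound 30 min, 30 min wash, cumulative DPDPE curve (3-min steps) repeated. IC50 ratio = shifted/control IC50; Ke = [antagonist]/(ratio − 1); n ≥ 3.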

[8] = Relative affinity for guinea pig kappa1 and rat delta receptors
[9] = biological target: Opioid receptors; mu & delta (Rattus norvegicus) (UniProt P33533+P33535); experiment: Relative affinity for mu and delta receptors in rat brain membranes; assay type: cell membranes
Sequence of Opioid receptors; mu & delta (Rattus norvegicus) (P33533 whole entry, looked up): as the sequence (P33533 whole entry) above
Sequence of Opioid receptors; mu & delta (Rattus norvegicus) (P33535 whole entry, looked up): as the sequence (P33535 whole entry) above

[10] = biological target: T2, Kappa-type opioid receptor; experiment: Displacement of [3H]U-69593 from Opioid receptor kappa 1 of guinea pig brain membranes (pretreated with BIT and FIT to block mu and delta sites)
How it was run: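 Guinea pig brain membranes pretreated with BIT and FIT, labelled with [3H]U69,593. Incubation 4–6 h at 25 °C in 50 mM Tris-HCl pH 7.4 with protease inhibitors and 1 μg/mL captopril. Nonspecific binding with 1 μM U69,593. 8–10 concentrations, twice.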

Sequence of Delta-type opioid receptor (Mus musculus, UniProt P32300) (P32300 whole entry): as the sequence (P32300 whole entry) above

In the case of `Oc1ccc2c3c1OC1c4[nH]c5cc(Oc6ccccc6)ccc5c4C[C@@]4(O)[C@@H](C2)N(CC2CC2)CC[C@]314` (some centres not stated), the IC50 [1] is reported as 3 µM, the Ki [2] is reported as 0.0894 µM and the Ki [3] is reported as 0.175 µM. The Ki (Mu-type opioid receptor) was 0.235 µM, the IC50 (Cavia porcellus) was 2.3 µM and the Ki [4] was 0.0064 µM. It also gave a Ki [5] of 0.0049 µM, a Selectivity ratio [6] of 0.8 and a Ke [7] of 4.6 nM. The Selectivity ratio [8] was 37, the Selectivity ratio [9] was 37 and the Ki [10] was 0.236 µM.

Source: ChEMBL document CHEMBL1131041 (J Med Chem, 1998)
